How the values were obtained:
Format in all cases: functional
[1] = system: MDA-MB-435; assay: Growth inhibition of human MDA-MB-435 cells after 48 hrs by SRB assay; conditions: MDA-MB-435, 48 h
Summary of the method: (§1)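 NCI 60-cell-line screen. Cells grown in RPMI1640 with 5% fetal calf serum and 2 mM L-glutamine, with inoculum density set by cell line. Preincubated 24 h, then given compound in DMSO at 10^-4 to 10^-8 M (five 10-fold steps) for 48 h continuous exposure. Growth measured by SRB protein assay. GI50, TGI and LC50 reported as –log molar.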

[2] = system: IGROV-1; assay: Growth inhibition of human IGROV1 cells after 48 hrs by SRB assay; conditions: IGROV-1, 48 h; summary of the method: as §1
[3] = system: TK-10; assay: Growth inhibition of human TK10 cells after 48 hrs by SRB assay; conditions: TK-10, 48 h; summary of the method: as §1
[4] = system: NCI/ADR-RES; assay: Growth inhibition of human NCI/ADR-RES cells after 48 hrs by SRB assay; summary of the method: as §1
[5] = system: SW-620; assay: Growth inhibition of human SW620 cells after 48 hrs by SRB assay; conditions: SW-620, 48 h; summary of the method: as §1
[6] = system: HL-60(TB); assay: Growth inhibition of human HL-60(TB) cells after 48 hrs by SRB assay; conditions: HL-60, 48 h
Summary of the method: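 NCI 60-cell-line screen: cells grown in RPMI1640 with 5% fetal calf serum and 2 mM L-glutamine, preincubated 24 h, then exposed to compound in DMSO at five concentrations (10^-4 to 10^-8 M) for 48 h continuous exposure. Growth estimated by sulforhodamine B protein assay; reported as pGI50 (-log molar concentration inhibiting net cell growth by 50%).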

[7] = system: SF-268; assay: Growth inhibition of human SF268 cells after 48 hrs by SRB assay; conditions: SF-268, 48 h; summary of the method: as §1
[8] = system: CCRF-CEM; assay: Growth inhibition of human CCRF-CEM cells after 48 hrs by SRB assay; summary of the method: as §1
[9] = system: HCT-15; assay: Growth inhibition of human HCT15 cells after 48 hrs by SRB assay; conditions: HCT-15, 48 h; summary of the method: as §1
[10] = system: EKVX; assay: Growth inhibition of human EKVX cells after 48 hrs by SRB assay; summary of the method: as §1
[11] = system: SK-MEL-2; assay: Growth inhibition of human SK-MEL-2 cells after 48 hrs by SRB assay; conditions: SK-MEL-2, 48 h; summary of the method: as §1
[12] = system: BT-549; assay: Growth inhibition of human BT549 cells after 48 hrs by SRB assay; conditions: BT-549, 48 h; summary of the method: as §1
[13] = Growth inhibition of human Hs 578T cells after 48 hrs by SRB assay; summary of the method: as §1
[14] = system: CAKI-1; assay: Growth inhibition of human Caki1 cells after 48 hrs by SRB assay; conditions: CAKI-1, 48 h; summary of the method: as §1
[15] = system: HT-29; assay: Growth inhibition of human HT-29 cells after 48 hrs by SRB assay; conditions: HT-29, 48 h; summary of the method: as §1
[16] = system: HOP-62; assay: Growth inhibition of human HOP62 cells after 48 hrs by SRB assay; conditions: HOP-62, 48 h; summary of the method: as §1
[17] = system: SNB-75; assay: Growth inhibition of human SNB75 cells after 48 hrs by SRB assay; conditions: SNB-75, 48 h; summary of the method: as §1
[18] = system: SF-539; assay: Growth inhibition of human SF539 cells after 48 hrs by SRB assay; conditions: SF-539, 48 h; summary of the method: as §1
[19] = system: OVCAR-3; assay: Growth inhibition of human OVCAR-3 cells after 48 hrs by SRB assay; conditions: OVCAR-3, 48 h; summary of the method: as §1
[20] = system: 786-0; assay: Growth inhibition of human 786-0 cells after 48 hrs by SRB assay; conditions: 786-0, 48 h; summary of the method: as §1
[21] = system: MDA-MB-468; assay: Growth inhibition of human MDA-MB-468 cells after 48 hrs by SRB assay; conditions: MDA-MB-468, 48 h; summary of the method: as §1
[22] = system: DU-145; assay: Growth inhibition of human DU145 cells after 48 hrs by SRB assay; conditions: DU-145, 48 h; summary of the method: as §1
[23] = system: RXF 393; assay: Growth inhibition of human RXF393 cells after 48 hrs by SRB assay; conditions: RXF 393, 48 h; summary of the method: as §1
[24] = system: M14; assay: Growth inhibition of human M14 cells after 48 hrs by SRB assay; conditions: M14, 48 h; summary of the method: as §1
[25] = system: NCI-H460; assay: Growth inhibition of human NCI-H460 cells after 48 hrs by SRB assay; conditions: NCI-H460, 48 h; summary of the method: as §1
[26] = system: UO-31; assay: Growth inhibition of human UO31 cells after 48 hrs by SRB assay; conditions: UO-31, 48 h; summary of the method: as §1
[27] = system: Malme-3M; assay: Growth inhibition of human MALME-3M cells after 48 hrs by SRB assay; conditions: read-out: pTGI (converted); summary of the method: as §1
[28] = system: SK-MEL-28; assay: Growth inhibition of human SK-MEL-28 cells after 48 hrs by SRB assay; conditions: SK-MEL-28, 48 h; summary of the method: as §1
[29] = system: SK-MEL-5; assay: Growth inhibition of human SK-MEL-5 cells after 48 hrs by SRB assay; conditions: SK-MEL-5, 48 h; summary of the method: as §1
[30] = Growth inhibition of human […] cells after 48 hrs by SRB assay; summary of the method: as §1
[31] = system: OVCAR-8; assay: Growth inhibition of human OVCAR8 cells after 48 hrs by SRB assay; conditions: OVCAR-8, 48 h; summary of the method: as §1
[32] = system: NCI-H522; assay: Growth inhibition of human NCI-H522 cells after 48 hrs by SRB assay; conditions: NCI-H522, 48 h; summary of the method: as §1
[33] = system: KM12; assay: Growth inhibition of human KM12 cells after 48 hrs by SRB assay; conditions: KM12, 48 h; summary of the method: as §1
[34] = system: A498; assay: Growth inhibition of human A498 cells after 48 hrs by SRB assay; conditions: A498, 48 h; summary of the method: as §1
[35] = system: SK-OV-3; assay: Growth inhibition of human SKOV3 cells after 48 hrs by SRB assay; conditions: SK-OV-3, 48 h; summary of the method: as §1
[36] = system: SR; assay: Growth inhibition of human SR cells after 48 hrs by SRB assay; summary of the method: as §1

Q: For `COc1cc(C2=NN(C(C)=O)C(c3cc(OC)c(OC)c(OC)c3)C2)ccc1O` (stereo not given), which GI50 [1] is on record?
A: The GI50 was 50.1 nM.

Q: And the TGI ([1]; read-out: pTGI (converted))?
A: The TGI was 200 nM.

Q: What about the GI50 [2] of the same molecule?
A: Its GI50 is 501 nM.

Q: And the TGI ([2]; read-out: pTGI (converted))?
A: Its TGI is > 100000 nM.

Q: And the GI50 [3]?
A: The GI50 was 631 nM.

Q: And the TGI ([3]; read-out: pTGI (converted))?
A: The TGI was > 100000 nM.

Q: And the GI50 [4]?
A: Its GI50 is 251 nM.

Q: And the TGI ([4]; read-out: pTGI (converted))?
A: Its TGI is > 100000 nM.

Q: And the GI50 [5]?
A: Its GI50 is 316 nM.

Q: And the TGI ([5]; read-out: pTGI (converted))?
A: Its TGI is > 100000 nM.

Q: And the GI50 [6]?
A: The GI50 was 158 nM.

Q: What about the TGI ([6]; read-out: pTGI (converted)) of the same molecule?
A: Its TGI is 501 nM.

Q: What about the GI50 [7] of the same molecule?
A: Its GI50 is 631 nM.

Q: And the TGI ([7]; read-out: pTGI (converted))?
A: Its TGI is > 100000 nM.

Q: And the GI50 [8]?
A: Its GI50 is 316 nM.

Q: And the TGI ([8]; read-out: pTGI (converted))?
A: Its TGI is 1000 nM.

Q: What about the GI50 [9] of the same molecule?
A: The GI50 was 398 nM.

Q: And the TGI ([9]; read-out: pTGI (converted))?
A: The TGI was > 100000 nM.

Q: And the GI50 [10]?
A: Its GI50 is 794 nM.

Q: What about the TGI ([10]; read-out: pTGI (converted)) of the same molecule?
A: The TGI was > 100000 nM.

Q: And the GI50 [11]?
A: Its GI50 is 501 nM.

Q: And the TGI ([11]; read-out: pTGI (converted))?
A: The TGI was > 100000 nM.

Q: What about the GI50 [12] of the same molecule?
A: The GI50 was 631 nM.

Q: What about the TGI ([12]; read-out: pTGI (converted)) of the same molecule?
A: The TGI was > 100000 nM.

Q: And the GI50 [13]?
A: Its GI50 is 200 nM.

Q: What about the TGI ([13]; read-out: pTGI (converted)) of the same molecule?
A: Its TGI is 631 nM.

Q: What about the GI50 [14] of the same molecule?
A: The GI50 was 316 nM.

Q: What about the TGI ([14]; read-out: pTGI (converted)) of the same molecule?
A: Its TGI is > 100000 nM.

Q: What about the GI50 [15] of the same molecule?
A: The GI50 was 316 nM.

Q: And the TGI ([15]; read-out: pTGI (converted))?
A: The TGI was > 100000 nM.

Q: And the GI50 [16]?
A: The GI50 was 501 nM.

Q: What about the TGI ([16]; read-out: pTGI (converted)) of the same molecule?
A: The TGI was > 100000 nM.

Q: And the GI50 [17]?
A: The GI50 was 251 nM.

Q: What about the TGI ([17]; read-out: pTGI (converted)) of the same molecule?
A: Its TGI is > 100000 nM.

Q: What about the GI50 [18] of the same molecule?
A: Its GI50 is 316 nM.

Q: What about the TGI ([18]; read-out: pTGI (converted)) of the same molecule?
A: The TGI was 1000 nM.

Q: And the GI50 [19]?
A: The GI50 was 251 nM.

Q: And the TGI ([19]; read-out: pTGI (converted))?
A: Its TGI is 631 nM.

Q: And the GI50 [20]?
A: The GI50 was 398 nM.

Q: And the TGI ([20]; read-out: pTGI (converted))?
A: Its TGI is > 100000 nM.

Q: And the GI50 [21]?
A: The GI50 was 251 nM.

Q: What about the TGI ([21]; read-out: pTGI (converted)) of the same molecule?
A: Its TGI is 794 nM.

Q: What about the GI50 [22] of the same molecule?
A: The GI50 was 316 nM.

Q: What about the TGI ([22]; read-out: pTGI (converted)) of the same molecule?
A: The TGI was 12600 nM.

Q: What about the GI50 [23] of the same molecule?
A: Its GI50 is 126 nM.

Q: And the GI50 [24]?
A: The GI50 was 398 nM.

Q: And the TGI ([24]; read-out: pTGI (converted))?
A: Its TGI is > 100000 nM.

Q: And the GI50 [25]?
A: The GI50 was 398 nM.

Q: And the TGI ([25]; read-out: pTGI (converted))?
A: Its TGI is 15800 nM.

Q: What about the GI50 [26] of the same molecule?
A: Its GI50 is 398 nM.

Q: And the TGI ([26]; read-out: pTGI (converted))?
A: The TGI was > 100000 nM.

Q: What about the TGI [27] of the same molecule?
A: Its TGI is > 100000 nM.

Q: And the GI50 [28]?
A: Its GI50 is 501 nM.

Q: And the TGI ([28]; read-out: pTGI (converted))?
A: Its TGI is > 100000 nM.

Q: And the GI50 [29]?
A: The GI50 was 63.1 nM.

Q: And the TGI ([29]; read-out: pTGI (converted))?
A: The TGI was 501 nM.

Q: And the GI50 [30]?
A: The GI50 was 200 nM.

Q: And the TGI ([30]; read-out: pTGI (converted))?
A: Its TGI is 794 nM.

Q: What about the GI50 [31] of the same molecule?
A: The GI50 was 631 nM.

Q: And the TGI ([31]; read-out: pTGI (converted))?
A: Its TGI is > 100000 nM.

Q: What about the GI50 [32] of the same molecule?
A: The GI50 was 316 nM.

Q: What about the TGI ([32]; read-out: pTGI (converted)) of the same molecule?
A: The TGI was > 100000 nM.

Q: What about the GI50 [33] of the same molecule?
A: The GI50 was 251 nM.

Q: What about the TGI ([33]; read-out: pTGI (converted)) of the same molecule?
A: Its TGI is > 100000 nM.

Q: What about the GI50 [34] of the same molecule?
A: The GI50 was 251 nM.

Q: And the TGI ([34]; read-out: pTGI (converted))?
A: The TGI was 3980 nM.

Q: And the GI50 [35]?
A: The GI50 was 316 nM.

Q: What about the TGI ([35]; read-out: pTGI (converted)) of the same molecule?
A: Its TGI is > 100000 nM.

Q: And the GI50 [36]?
A: Its GI50 is 50.1 nM.

Q: What about the TGI ([36]; read-out: pTGI (converted)) of the same molecule?
A: Its TGI is 501 nM.

Source: ChEMBL document CHEMBL1221342, “Synthesis and in vitro antitumor activity of new 4,5-dihydropyrazole derivatives” (Bioorg Med Chem, 2010)
